Reference: ChEMBL document CHEMBL3808283, “Biological Characterization and in Vivo Assessment of the Activity of a New Synthetic Macrocyclic Antifungal Compound” (J Med Chem, 2016)
Converted amounts (≈) assume the structure as drawn. The source made the active and inactive calls. The calls are words filed in the database; no cut-off is given here.

Tests used:
Candida albicans [1] = experiment: Antifungal activity against Candida albicans isolate DSY448 harboring CDR1 deletion mutant at 10 uM by serial dilution assay; assay type: functional, organism-based
How it was run: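 Spot dilution assay: C. albicans cells 10-fold serially diluted from 2 × 10^7 cells/mL, with 5 µL of each dilution spotted onto YEPD agar plates containing the drug.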

Candida parapsilosis [2] = experiment: Antifungal activity against Candida parapsilosis ATCC 34136 measured at 24 hrs by broth dilution assay; assay type: functional; conditions: Lodderomyces parapsilosis, ATCC 34136, 24 h
How it was run: (§1)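 EUCAST broth microdilution, including the update for non-fermenting yeasts (Cryptococcus, Geotrichum), on clinical and reference yeast isolates. Incubated at 37 °C and read at 24, 48 and 72 h. MIC taken as the lowest concentration with no visible growth. For Cryptococcus and Geotrichum, MICs were read only once growth was visible in the control row.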

Pichia kudriavzevii [3] = experiment: Antifungal activity against Candida krusei 193T measured at 24 hrs by broth dilution assay; assay type: functional; how it was run: as §1
Candida albicans [4] = experiment: Upregulation of orf19.3378 gene expression in Candida albicans SC5314 at 3 uM after 15 mins by microarray method relative to control; assay type: functional
How it was run: (§2)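 Log-phase cultures in liquid YEPD were exposed to 3 µM compound (final) for 15 or 45 min, with untreated controls sampled at the same times, in three biological replicates. Total RNA was extracted by glass-bead/phenol-chloroform disruption and integrity-checked. One-color Cy3-labelled cRNA (600 ng) was hybridized for 17 h at 65 °C to 8 × 15K arrays, and fold change was taken versus control.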

Candida albicans [5] = experiment: Upregulation of orf19.4907 gene expression in Candida albicans SC5314 at 3 uM after 15 mins by microarray method relative to control; assay type: functional; how it was run: as §2
Candida albicans [6] = experiment: Antifungal activity against Candida albicans 53T up to 96 hrs by broth dilution assay; assay type: functional, organism-based
Candida albicans [7] = experiment: Upregulation of CRZ2 gene expression in Candida albicans SC5314 at 3 uM after 45 mins by microarray method relative to control; assay type: functional
How it was run: (§3)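 Log-phase C. albicans SC5314 in liquid YEPD exposed to 3 µM final for 15 or 45 min; untreated controls taken at the same time points. Three biological replicates. RNA extracted by glass-bead/phenol-chloroform method and integrity checked. One-color Cy3-labeled cRNA (600 ng) hybridized 17 h at 65 °C to 8 × 15K arrays. Expression expressed as fold change versus control.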

Candida albicans [8] = experiment: Upregulation of orf19.2726 gene expression in Candida albicans SC5314 at 3 uM after 45 mins by microarray method relative to control; assay type: functional; how it was run: as §2
Candida albicans [9] = experiment: Upregulation of orf19.4531 gene expression in Candida albicans SC5314 at 3 uM after 15 mins by microarray method relative to control; assay type: functional; how it was run: as §2
Candida albicans [10] = experiment: Upregulation of LCB4 gene expression in Candida albicans SC5314 at 3 uM after 45 mins by microarray method relative to control; assay type: functional; how it was run: as §3
Candida albicans [11] = experiment: Upregulation of orf19.3089 gene expression in Candida albicans SC5314 at 3 uM after 45 mins by microarray method relative to control; assay type: functional; how it was run: as §2
Candida albicans [12] = experiment: Upregulation of orf19.1887 gene expression in Candida albicans SC5314 at 3 uM after 15 mins by microarray method relative to control; assay type: functional; how it was run: as §2
Pichia kudriavzevii [13] = experiment: Ratio of MIC at 24 hrs to MIC at 48 hrs for Candida krusei 193T; assay type: functional
How it was run: (§4)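 MICs by EUCAST broth microdilution, with the update for non-fermenting yeasts, incubated at 37 °C. Read at 24, 48 and 72 h as the lowest concentration preventing visible growth.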

Nakaseomyces glabratus [14] = experiment: Antifungal activity against Candida glabrata 70 measured at 24 hrs by broth dilution assay; assay type: functional; conditions: Nakaseomyces glabratus, 70, 24 h; how it was run: as §1
Magnusiomyces capitatus [15] = experiment: Antifungal activity against Geotrichum capitatum measured at 72 hrs by broth dilution assay; assay type: functional; how it was run: as §1
Candida albicans [16] = experiment: Upregulation of orf19.1887 gene expression in Candida albicans SC5314 at 3 uM after 45 mins by microarray method relative to control; assay type: functional; how it was run: as §2
Nakaseomyces glabratus [17] = experiment: Antifungal activity against Candida glabrata 70 measured at 72 hrs by broth dilution assay; assay type: functional; conditions: Nakaseomyces glabratus, 70, 72 h; how it was run: as §1
Candida parapsilosis [18] = experiment: Antifungal activity against Candida parapsilosis 64E measured at 24 hrs by broth dilution assay; assay type: functional; conditions: Lodderomyces parapsilosis; how it was run: as §1
Candida albicans [19] = experiment: Antifungal activity against Candida albicans 53T measured at 24 hrs by broth dilution assay; assay type: functional; how it was run: as §1
Candida albicans [20] = experiment: Upregulation of ERG2 gene expression in Candida albicans SC5314 at 3 uM after 45 mins by microarray method relative to control; assay type: functional; how it was run: as §3
Magnusiomyces capitatus [21] = experiment: Antifungal activity against Geotrichum capitatum measured at 48 hrs by broth dilution assay; assay type: functional; how it was run: as §1
Pichia kudriavzevii [22] = experiment: Ratio of MIC at 24 hrs to MIC at 48 hrs for Candida krusei ATCC 14243; assay type: functional; how it was run: as §4
[23] = Antifungal activity against Geotrichum silvicola measured at 48 hrs by broth dilution assay; assay type: functional; how it was run: as §1
Pichia kudriavzevii [24] = experiment: Fungicidal activity against Candida krusei ATCC 14243 assessed as reduction in CFU at 80 uM measured at 24 hrs by time kill assay relative to control; assay type: functional; conditions: ATCC 14243, 24 h
How it was run: (§5)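 EUCAST broth microdilution at 37 °C. From wells at MIC, 2×, 4× and 8× MIC, 10 µL aliquots were taken, serially 10-fold diluted in saline and plated on Sabouraud dextrose agar. Plates were incubated at 37 °C for 24/48 h, and 48 h for Cryptococcus and Geotrichum. Done in duplicate, detection limit 10 CFU/mL. A drop of at least 3 Log10 CFU/mL from the initial inoculum in 24 h counts as fungicidal; a smaller drop counts as fungistatic.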

Candida parapsilosis [25] = experiment: Fungicidal activity against Candida parapsilosis 81E at 40 uM after 24 to 48 hrs by time kill assay; assay type: functional, organism-based; how it was run: as §5
Candida albicans [26] = experiment: Upregulation of orf19.4907 gene expression in Candida albicans SC5314 at 3 uM after 45 mins by microarray method relative to control; assay type: functional; how it was run: as §2
Candida albicans [27] = experiment: Upregulation of TAC1 gene expression in Candida albicans SC5314 at 3 uM after 15 mins by microarray method relative to control; assay type: functional; how it was run: as §3
Cryptococcus neoformans = experiment: Antifungal activity against Cryptococcus neoformans up to 96 hrs by broth dilution assay; assay type: functional, organism-based
Candida tropicalis = experiment: Fungicidal activity against Candida tropicalis 86E assessed as reduction in CFU at 20 uM measured at 24 hrs by time kill assay relative to control; assay type: functional; how it was run: as §5
Candida albicans [28] = experiment: Antifungal activity against azole-susceptible Candida albicans isolate DSY294 in immunocompetent Balb/c mouse candidiasis model assessed as reduction in CFU count in spleen at 40 mg/kg/day, ip regime measured on day 7 post infection; assay type: functional, organism-based
How it was run: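 Immunocompetent BALB/c mice, 10 per strain group, injected in the lateral tail vein with 7 × 10^4 CFU of C. albicans in 200 µL sterile saline. Compound given ip daily, 100 µL of 0.1 mg/mL in DMSO/PEG 400 2:1; fluconazole control ip at 8 mg/kg/day. On day 7, spleen and kidneys were excised, weighed and homogenized in saline, then plated on YPD agar for 2 days at 30 °C. Read-out CFU/g; Wilcoxon rank-sum test, P<0.05.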

Candida albicans [29] = experiment: Upregulation of IFU5 gene expression in Candida albicans SC5314 at 3 uM after 45 mins by microarray method relative to control; assay type: functional; how it was run: as §3
Candida parapsilosis [30] = experiment: Ratio of MIC at 24 hrs to MIC at 48 hrs for Candida parapsilosis 81E; assay type: functional; how it was run: as §4

SMILES: C/C=C/CNC(=N)NCCCCCCCCN1CCCCCCCCNC(=N)NC1=O
- Activity (Candida albicans [1]): inactive
- MIC (Candida parapsilosis [2]): 10 µM (≈ 4.36 µg/mL)
- MIC (Pichia kudriavzevii [3]): 10 µM (≈ 4.36 µg/mL)
- fold change (FC) (Candida albicans [4]): 5.32
- fold change (FC) (Candida albicans [5]): 3.9
- Activity (Candida albicans [6]): Active
- fold change (FC) (Candida albicans [7]): 2.66
- fold change (FC) (Candida albicans [8]): 6.56
- fold change (FC) (Candida albicans [9]): 17.22
- fold change (FC) (Candida albicans [10]): 3.69
- fold change (FC) (Candida albicans [11]): 2.63
- fold change (FC) (Candida albicans [12]): 2.19
- Ratio (Pichia kudriavzevii [13]): 8
- MIC (Nakaseomyces glabratus [14]): > 80 µM
- MIC (Magnusiomyces capitatus [15]): 10 µM (≈ 4.36 µg/mL)
- fold change (FC) (Candida albicans [16]): 3.44
- MIC (Nakaseomyces glabratus [17]): > 80 µM
- MIC (Candida parapsilosis [18]): 20 µM (≈ 8.71 µg/mL)
- MIC (Candida albicans [19]): 5 µM (≈ 2.18 µg/mL)
- fold change (FC) (Candida albicans [20]): 2.83
- MIC (Magnusiomyces capitatus [21]): 10 µM (≈ 4.36 µg/mL)
- Ratio (Pichia kudriavzevii [22]): 8
- MIC [23]: 10 µM (≈ 4.36 µg/mL)
- inhibition at 80 µM (Pichia kudriavzevii [24]): 99.9%
- Activity (Candida parapsilosis [25]): Active
- fold change (FC) (Candida albicans [26]): 5.3
- fold change (FC) (Candida albicans [27]): 2.79
- Activity (Cryptococcus neoformans): Active
- inhibition at 20 µM (Candida tropicalis): 99.9%
- Activity (Candida albicans [28]): Active
- fold change (FC) (Candida albicans [29]): 2.58
- Ratio (Candida parapsilosis [30]): 2
